# Test results reported in the RNAGym collection of RNA variant scans (doi:10.1126/science.aae0568).
# This sample holds only a part of the variants without activity.
# B1: tRNA (parent)
# chain: GUUCCGUUGGCGUAAUGGUAACGCGUCUCCCUCCUAAGGAGAAGACUGCGGGUUCGAGUCCCGUACGGAACG
# Variants of: B1
# Test: yeast fitness relative to wild type (ratio to wild type); higher = fitter; tRNA-Arg(CCU), competitive growth, 37 C, YPD
# Procedure, shortened: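 Variants of the tRNA-Arg(CCU) gene, chemically synthesised with a 3% per-site mutation rate at 69 sites, were placed at the native genomic locus in Saccharomyces cerevisiae. The pooled strains were competed in YPD at 37°C for 24 hours in six parallel replicates. Gene amplicons from the start population and from each end population were read by 100-nucleotide paired-end sequencing. Darwinian fitness relative to wild type came from changes in genotype frequencies; genotypes needed ≥ 100 starting reads, and estimates < 0.5 were set to 0.5.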
row,Variant,yeast fitness
1,C4A A20G A42C C46G C49U A69C,≤ 0.5
2,C4A A37C G56A G68U,0.699
3,C4A A14G C30G A45G G52A,0.609
4,U3G U35A A70G,≤ 0.5
5,C4A A43C,0.89
6,C4A A43G,0.785
7,C4A A20C,0.64
8,C4A A37G,0.754
9,C4A A37U,0.795
10,C4A C29G,0.618
11,C4A C29U,0.763
12,C4A C29U C31U U54G A65U G67A,≤ 0.5
13,C4A A14U A20C U28G G63A,0.562
14,C4A C34U G51C A57C,≤ 0.5
15,C4A C30G A40U C49U,≤ 0.5
16,C4A C27U U28G C33G A36G C61G,≤ 0.5
17,C4A A14G A15G G56C,≤ 0.5
18,C4A A15G C33U,0.753
19,C4A C11A A57G,≤ 0.5
20,C4A C22G A37U U47A C62U,≤ 0.5
21,C4A C34G C62A C66U,≤ 0.5

row,Variant,yeast fitness
1,C4A C11A G39A G41C C46A G68A,≤ 0.5
2,C4A A65U C66A,≤ 0.5
3,C4A C11G G18C C27G,≤ 0.5
4,C4A A20G C24G C31G C62U,0.598
5,C4A C5G U8A C30A C62A,≤ 0.5
6,C4A C46U U47C C55U,≤ 0.5
7,C4A C11U C27G C33A A43C C46A,≤ 0.5
8,C4A A45U,0.818
9,C4A A45G,0.808
10,C4A C29G A36U A65G C66U,≤ 0.5
11,C4A A42G A45C,≤ 0.5
12,C4A A57C,0.57
13,C4A A57G,0.841
14,C4A C11A C29G A40G C62G,≤ 0.5
15,U3G U19C,0.841
16,U3G U19G,0.641
17,C4A C5U G48C,≤ 0.5
18,C4A A15C U35A C49A,0.545
19,C4A A57G A70C,0.617
20,C4A A57G A70U,0.587
21,C4A C30A A37C G58A A70U,≤ 0.5

row,Variant,yeast fitness
1,C4A C27U U28G C33G A36G C66U,0.542
2,C4A A15C A20C,≤ 0.5
3,U3G U47A G68C,≤ 0.5
4,C4A C31G A40U U64A,≤ 0.5
5,C4A C5G A20C A40U,0.5
6,C4A A20C C27U U32C C46U,≤ 0.5
7,U3G U26A C29A C34A G38A A65U,≤ 0.5
8,C4A C33A A36C G67A,≤ 0.5
9,C4A C31G G51C C66A,≤ 0.5
10,C4A C29G G68C,≤ 0.5
11,C4A A20G C34U,≤ 0.5
12,C4A A14U A20C U28G A70C,≤ 0.5
13,C4A C11U C31G U53C U54G,≤ 0.5
14,C4A C5A A43G,0.529
15,C4A A15G G17A C61G,≤ 0.5
16,C4A C27G A37C A45U U47C,≤ 0.5
17,C4A A40U A42G C55G,≤ 0.5
18,C4A C11G U19G U53C A65C,0.528
19,C4A A15U U19A C27A C29U C33U A70U,≤ 0.5
20,C4A A43U C60A,≤ 0.5
21,C4A A14U A20C U28G C66U,0.557

row,Variant,yeast fitness
1,C4A A14G C24U U32G A43G,≤ 0.5
2,C4A C11G U13A A20C C22U A36C,0.705
3,C4A C5A C34A A43G,≤ 0.5
4,C4A C29G C31A G67A,≤ 0.5
5,C4A C29G G38C,≤ 0.5
6,C4A C22U C27U,≤ 0.5
7,C4A A14C A21C C22U C24U C29U U53C,0.568
8,C4A A14G C22G C29U,0.569
9,C4A C24U C29U U32C U54C,≤ 0.5
10,C4A C24A,0.595
11,C4A C5G G50A U53A C60U G63C,0.614
12,C4A C34G,0.563
13,C4A C11U A40G,≤ 0.5
14,C4A C29U A37G G39C C49U G67A,≤ 0.5
15,C4A C24G G41U,≤ 0.5
16,C4A C5G C60U C62U,≤ 0.5
17,C4A A36C A42G,≤ 0.5
18,C4A C24A G41C G51C,≤ 0.5
19,C4A A20U C24U U26G C27U A36C A45U C55G,0.607
20,C4A C5G A20G A57U G68U,≤ 0.5
